Laboratory results: ChEMBL document CHEMBL4364329, “Prodrug Activation by a Viral Protease: Evaluating Combretastatin Peptide Hybrids To Selectively Target Infected Cells” (ACS Med Chem Lett, 2019)
Active and inactive are the calls of the source. The rule behind the calls is not given here. Non-standard residues stand in square brackets, D forms with d. Residues, ends and D or L forms follow the SMILES beside them. ξ: configuration not given here. *: point of attachment. X1 = COc1ccc(/C=C\c2cc(OC)c(OC)c(OC)c2)cc1N*; 2Abz = Nc1ccccc1C(=O)O; ξNle = CCCCC(N)C(=O)O; Bz = O=C(c1ccccc1)*

Columns and labels:
[1] = test system: HeLa; assay: Cytotoxicity against human HeLa cells harboring Dengue virus serotype 2 NS2B-NS3 protease assessed as reduction in cell viability after 72 hrs by cell titer blue assay; format: functional, cell-based
Outline: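 DENV2 protease-expressing HeLa cells (DENV2proHeLa) were incubated with compound for 72 h. CC50 was determined from triplicate wells.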

[2] = molecular target: Tubulin (Sus scrofa) (UniProt P02554+P02550); assay: Inhibition of porcine tubulin polymerization at 10 uM preincubated at 37 degC for 30 mins followed by chilling to 0 degC and subsequent addition of GTP by microtiter plate based absorbance detection assay relative to control; format: protein assay
[3] = test system: COc1ccc(/C=C\c2cc(OC)c(OC)c(OC)c2)cc1NC(=O)[C@H](C)NC(=O)[C@H](CCCNC(=N)N)NC(=O)[C@H](CCCNC(=N)N)NC(=O)c1ccccc1; assay: (§1) Substrate activity at Dengue virus serotype 2 NS2B-NS3 protease expressed in Escherichia coli BL21 lambda (DE3) cells assessed as Km for compound hydrolysis in TRIS buffer at pH 9 incubated for 10 mins at room temperature by Lineweaver-Burk plot analysis; format: ADME, dengue virus type 2
Outline: (§2)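 Recombinant DENV NS2B-NS3 protease at 1 μM incubated with substrate from 100 μM up to 1 mM in pH 9 buffer for 10 min at room temperature. Triplicate wells. Km, vmax and kcat were derived from a Lineweaver–Burk plot.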

[4] = test system: COc1ccc(/C=C\c2cc(OC)c(OC)c(OC)c2)cc1NC(=O)CNC(=O)CNC(=O)[C@H](CCCNC(=N)N)NC(=O)[C@H](CCCNC(=N)N)NC(=O)c1ccccc1; assay: as §1; format: ADME, dengue virus type 2; outline: as §2
[5] = test system: COc1ccc(/C=C\c2cc(OC)c(OC)c(OC)c2)cc1NC(=O)CNC(=O)[C@H](CCCNC(=N)N)NC(=O)[C@H](CCCNC(=N)N)NC(=O)c1ccccc1; assay: as §1; format: ADME, dengue virus type 2; outline: as §2
[6] = test system: COc1ccc(/C=C\c2cc(OC)c(OC)c(OC)c2)cc1NC(=O)CNC(=O)[C@H](CCCNC(=N)N)NC(=O)[C@H](CCCCN)NC(=O)c1ccccc1; assay: as §1; format: ADME, dengue virus type 2; outline: as §2
[7] = test system: CCCCC(NC(=O)c1ccccc1N)C(=O)N[C@@H](CCCCN)C(=O)N[C@@H](CCCNC(=N)N)C(=O)N[C@@H](CCCNC(=N)N)C(=O)N[C@@H](CO)C(=O)N[C@@H](Cc1ccc(O)cc1)C(N)=O; assay: as §1; format: ADME, dengue virus type 2; outline: as §2
[8] = molecular target: Genome polyprotein (dengue virus type 2) (UniProt P29990); assay: Inhibition of Dengue virus serotype 2 NS2B-NS3 protease expressed in Escherichia coli BL21 lambda (DE3) cells at 250 uM preincubated with enzyme for 15 mins followed by 2-Abz-Nle-Lys-Arg-Arg-Ser-(3-NO2)-Tyr-NH2 FRET substrate addition measured for 15 mins by fluorescence analysis

Sequence of Tubulin (Sus scrofa) (P02550 whole entry, looked up): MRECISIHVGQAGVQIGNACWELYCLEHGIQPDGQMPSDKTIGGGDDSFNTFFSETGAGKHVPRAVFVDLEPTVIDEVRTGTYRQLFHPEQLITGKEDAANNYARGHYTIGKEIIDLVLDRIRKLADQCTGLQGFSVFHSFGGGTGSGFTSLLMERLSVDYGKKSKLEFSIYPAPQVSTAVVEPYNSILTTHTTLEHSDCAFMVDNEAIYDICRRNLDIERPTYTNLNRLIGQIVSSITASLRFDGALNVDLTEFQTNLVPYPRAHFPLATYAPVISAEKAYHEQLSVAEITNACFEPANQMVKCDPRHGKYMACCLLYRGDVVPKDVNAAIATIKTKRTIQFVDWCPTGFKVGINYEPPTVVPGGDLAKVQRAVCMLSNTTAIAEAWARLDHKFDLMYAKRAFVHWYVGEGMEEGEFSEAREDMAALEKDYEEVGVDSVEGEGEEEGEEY
Sequence of Tubulin (Sus scrofa) (P02554 whole entry, looked up): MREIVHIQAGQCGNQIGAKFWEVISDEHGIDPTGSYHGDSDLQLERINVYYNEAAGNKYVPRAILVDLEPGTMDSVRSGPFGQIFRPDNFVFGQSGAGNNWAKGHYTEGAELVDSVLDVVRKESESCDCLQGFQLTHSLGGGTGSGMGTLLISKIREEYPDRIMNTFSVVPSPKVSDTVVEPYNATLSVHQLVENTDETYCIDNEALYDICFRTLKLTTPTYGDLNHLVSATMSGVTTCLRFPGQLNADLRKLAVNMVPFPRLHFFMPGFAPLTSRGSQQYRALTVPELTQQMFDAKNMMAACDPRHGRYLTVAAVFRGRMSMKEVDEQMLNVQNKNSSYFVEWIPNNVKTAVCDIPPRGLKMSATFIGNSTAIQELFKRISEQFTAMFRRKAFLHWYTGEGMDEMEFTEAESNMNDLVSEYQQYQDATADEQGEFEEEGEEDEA

COc1ccc(/C=C\c2cc(OC)c(OC)c(OC)c2)cc1NC(=O)CNC(=O)CNC(=O)[C@H](CCCNC(=N)N)NC(=O)[C@H](CCCNC(=N)N)NC(=O)c1ccccc1 (Bz-RRGG-X1)
Activity [1]: Toxic
inhibition [2]: 13.4%

COc1ccc(/C=C\c2cc(OC)c(OC)c(OC)c2)cc1N
Activity [1]: Toxic
inhibition [2]: 33.1%

COc1ccc(/C=C\c2cc(OC)c(OC)c(OC)c2)cc1NC(=O)[C@H](C)NC(=O)[C@H](CCCNC(=N)N)NC(=O)[C@H](CCCCN)NC(=O)c1ccccc1
inhibition [2]: -4.9%

Genome polyprotein (Dengue virus 2 Thailand/16681/84)
Km [3]: 949 µM
Vmax [3]: 17 µM/min
kcat [3]: 0.284 s⁻¹
Km [4]: 144 µM
Vmax [4]: 4.69 µM/min
kcat [4]: 0.0782 s⁻¹
Km [5]: 225 µM
Vmax [5]: 6.18 µM/min
kcat [5]: 0.103 s⁻¹
Km [6]: 173 µM
Vmax [6]: 2.14 µM/min
kcat [6]: 0.0357 s⁻¹
Km [7]: 182 µM
Vmax [7]: 10.1 µM/min
kcat [7]: 0.168 s⁻¹

COc1ccc(/C=C\c2cc(OC)c(OC)c(OC)c2)cc1NC(=O)CCNC(=O)[C@H](CCCNC(=N)N)NC(=O)[C@H](CCCNC(=N)N)NC(=O)c1ccccc1
Activity [1]: Toxic
inhibition [2]: 3.4%

COc1ccc(/C=C\c2cc(OC)c(OC)c(OC)c2)cc1NC(=O)[C@H](C)NC(=O)[C@H](CCCNC(=N)N)NC(=O)[C@H](CCCNC(=N)N)NC(=O)c1ccccc1
Activity [1]: Toxic
inhibition [2]: 3.4%

COc1ccc(/C=C\c2cc(OC)c(OC)c(OC)c2)cc1NC(=O)[C@H](CO)NC(=O)[C@H](CCCNC(=N)N)NC(=O)[C@H](CCCCN)NC(=O)c1ccccc1
inhibition [2]: -4.2%

COc1ccc(/C=C\c2cc(OC)c(OC)c(OC)c2)cc1NC(=O)CNC(=O)[C@H](CCCNC(=N)N)NC(=O)[C@H](CCCCN)NC(=O)c1ccccc1
Activity [1]: Toxic
inhibition [2]: -5.7%

COc1ccc(/C=C\c2cc(OC)c(OC)c(OC)c2)cc1NC(=O)[C@H](C)N
inhibition [2]: 40.5%

CCCCC(NC(=O)c1ccccc1N)C(=O)N[C@@H](CCCCN)C(=O)N[C@@H](CCCNC(=N)N)C(=O)N[C@@H](CCCNC(=N)N)C(=O)N[C@@H](CO)C(=O)N[C@@H](Cc1ccc(O)cc1)C(N)=O (stereo partly drawn) (H-[2Abz][ξNle]KRRSY-NH2)
inhibition [2]: inactive

COc1ccc(/C=C\c2cc(OC)c(OC)c(OC)c2)cc1NC(=O)[C@H](CO)NC(=O)[C@H](CCCNC(=N)N)NC(=O)[C@H](CCCNC(=N)N)NC(=O)c1ccccc1
Activity [1]: Toxic
inhibition [2]: 1.9%

COc1ccc(/C=C\c2cc(OC)c(OC)c(OC)c2)cc1NC(=O)CN
inhibition [2]: 61%

N=C(N)NCCC[C@H](NC(=O)[C@H](CCCCN)NC(=O)c1ccccc1)C(=O)O (Bz-Lys-Arg-OH)
inhibition [8]: 12.2%

COc1ccc(/C=C\c2cc(OC)c(OC)c(OC)c2)cc1NC(=O)CNC(=O)[C@H](CCCNC(=N)N)NC(=O)[C@H](CCCNC(=N)N)NC(=O)c1ccccc1
Activity [1]: Toxic
inhibition [2]: 26%

N=C(N)NCCC[C@H](NC(=O)[C@H](CCCNC(=N)N)NC(=O)c1ccccc1)C(=O)O (Bz-Arg-Arg-OH)
inhibition [8]: 35%

COc1ccc(/C=C\c2cc(OC)c(OC)c(OC)c2)cc1O
Activity [1]: Toxic
inhibition [2]: 60.3%
